Test results reported in article PMC3374877 (Chembiochem, 2011).
Entries after “also recorded” stand apart in the source; their conditions may differ. Bridges are numbered along the chain shown (N, C = ends). Where no end group is shown, it is not given here.

How the values were obtained:
[1] = system: TLR4 (RAW 264.7 macrophage cells); assay: Nitric oxide production in RAW 264.7 macrophages, LPS-induced TLR4 activation; format: cell-based; conditions: 50 μM peptide, LPS 50 ng/ml
In short: (§1)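 RAW 264.7 macrophages were stimulated with the TLR-specific ligand in the presence or absence of 50 μM peptide. Nitric oxide production was the read-out of pathway activation.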

[2] = target: TLR4; conditions: read-out: KD of full-length MD2 binding to TLR4; cited from earlier work
[3] = system: TLR1/TLR2 (RAW 264.7 macrophage cells); format: cell-based; conditions: 50 μM peptide, Pam3CSK4 250 ng/ml
In short: as §1

[4] = system: whole human blood; assay: Haemolysis in whole human blood; format: cell-based; conditions: concentrations up to 500 μM
[5] = system: TLR2/TLR6 (RAW 264.7 macrophage cells); format: cell-based; conditions: 50 μM peptide, PGN 50 μg/ml
In short: as §1

[6] = system: rats; assay: Behavioural observation after peptide injection; format: in vivo, rat; conditions: rats of the CCI test; intrathecal injection of peptide stock solutions
[7] = target: extracellular construct (a.a. 1–632) of human TLR4 (Homo sapiens, UniProt O00206); format: binding; conditions: fluorescence polarization
[8] = system: TLR4/MD2 complex; conditions: previously reported; cited from earlier work
[9] = system: HEK 293 cells; assay: Cytotoxicity, trypan blue staining, HEK 293 cells; format: cell-based
[10] = system: RAW 264.7 cells; assay: Cytotoxicity, trypan blue staining, RAW 264.7 cells; format: cell-based
[11] = system: rats subjected to CCI of the sciatic nerve; assay: Chronic constriction injury; format: in vivo; conditions: rat CCI; intrathecal; summary in words
In short: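 Rats underwent chronic constriction injury and were tested at baseline, then on days 4 and 11 after surgery to confirm allodynia. After a pre-drug assessment, peptide was delivered intrathecally into the peri-spinal cerebrospinal fluid by the lumbar approach, at approximately 250 μM final in the intrathecal space. Vehicle was saline. Allodynia was reassessed 1, 3 and 24 h after injection.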

[12] = system: BV2 cells; assay: Cytotoxicity, trypan blue staining, BV2 cells; format: cell-based

Sequence of extracellular construct (a.a. 1–632) of human TLR4 (O00206 24-632): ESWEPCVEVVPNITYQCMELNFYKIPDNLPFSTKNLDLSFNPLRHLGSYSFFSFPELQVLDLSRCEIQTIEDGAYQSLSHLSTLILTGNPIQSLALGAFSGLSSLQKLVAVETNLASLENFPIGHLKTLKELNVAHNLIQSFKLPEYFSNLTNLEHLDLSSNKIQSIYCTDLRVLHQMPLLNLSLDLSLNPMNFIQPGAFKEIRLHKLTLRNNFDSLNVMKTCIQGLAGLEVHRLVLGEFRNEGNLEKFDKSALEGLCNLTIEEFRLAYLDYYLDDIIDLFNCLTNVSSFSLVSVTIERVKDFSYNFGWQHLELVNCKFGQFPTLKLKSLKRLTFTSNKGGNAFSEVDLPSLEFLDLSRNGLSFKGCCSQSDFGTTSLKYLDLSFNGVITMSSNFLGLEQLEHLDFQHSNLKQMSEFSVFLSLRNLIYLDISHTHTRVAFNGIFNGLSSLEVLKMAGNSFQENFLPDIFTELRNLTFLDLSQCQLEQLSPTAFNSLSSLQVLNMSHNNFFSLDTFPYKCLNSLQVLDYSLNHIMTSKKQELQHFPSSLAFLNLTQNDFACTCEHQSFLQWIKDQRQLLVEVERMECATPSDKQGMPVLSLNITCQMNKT

Row | Substance | inhibition of TLR4 signalling (NO production) [1] | Kd [2] | inhibition of TLR1/2 signalling (NO production) [3] | haemolysis [4] | inhibition of TLR2/TLR6 signalling (NO production) [5] | abnormal behaviours after injection [6] | binding activity toward TLR4 (change in polarization) ([7]; TLR4 titrated, in words) | maximum polarization value ([7]; plateau upon addition of TLR4) | inhibition of TLR4 signalling, LPS antagonism [8] | cytotoxicity [9] | cytotoxicity [10] | suppression of neuropathic pain in vivo (summary statement) [11] | cytotoxicity [12]
1 | CRGSAAAYSFCAALAGA (disulfide 1-11 (inferred)) [MD2-III] | no inhibition on the TLR4 signaling; also recorded: no inhibitory effect on the TLR4 signaling | – | – | – | – | – | – | – | – | – | – | – | –
2 | full-length MD2: myeloid differentiation factor 2, accessory protein required for TLR4 activation | – | 12 nM | – | – | – | – | – | – | – | – | – | – | –
3 | CRGSDDDYSFCRALKGE (disulfide 1-11 (inferred)) [MD2-I] | significant reduced signals of LPS-induced TLR4 activation; also recorded: selectively inhibits the NO production induced by LPS | – | negligible inhibitory effects; also recorded: without affecting other homologous TLRs | does not induce haemolysis | negligible inhibitory effects; also recorded: without affecting other homologous TLRs | no abnormal behaviours were observed | robust increase | approximately 0.25 | abolishes TLR4 signalling by antagonizing its native ligand, lipopolysaccharide (LPS), binding to the TLR4/MD2 complex | little cytotoxicity | little cytotoxicity | moderate potency in an animal model; also recorded: able to suppress neuropathic pain in animal models; also recorded: could suppress neuropathic pain in vivo | little cytotoxicity
